ChEMBL document CHEMBL5247578, “Effective synthesis of benzimidazoles-imidazo[1,2-a]pyrazine conjugates: A comparative study of mono-and bis-benzimidazoles for antitumor activity” (Eur J Med Chem, 2019)

What was measured:
MCF7 [1] = test: Growth inhibition against human MCF7 cells incubated for 48 hrs by sulforhodamine B assay; format: functional
Malme-3M = test: Antiproliferative activity against human Malme-3M cells assessed as cell growth at 0.0000001 M incubated for 48 hrs by SRB assay relative to control; format: functional; conditions: dose 100 nM, read-out: Activity
A498 = test: Antiproliferative activity against human A498 cells assessed as cell growth at 0.00001 M incubated for 48 hrs by SRB assay relative to control; format: functional; conditions: read-out: Activity
Outline: (§1)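 NCI-60 five-dose screen over 10^-4–10^-8 M (10-fold dilutions). Cells grown in RPMI 1640 with 5% FBS and 2 mM L-glutamine, seeded at 5,000–40,000 cells/well and preincubated 24 h. Drug from DMSO stock, 48 h at 37 °C, 5% CO2. Adherent cells TCA-fixed and stained with 0.4% SRB; A515 read. Percent growth = (Ti−Tz)/(C−Tz)×100, or (Ti−Tz)/Tz×100 when Ti<Tz.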

MDA-MB-435 = test: Antiproliferative activity against human MDA-MB-435 cells assessed as cell growth inhibition by measuring lethal concentration incubated for 48 hrs by sulforhodamine B assay; format: functional; conditions: read-out: LC50 (the source's name)
KM12 = test: Antiproliferative activity against human KM12 cells assessed as cell growth at 0.0000001 M incubated for 48 hrs by SRB assay relative to control; format: functional; conditions: dose 100 nM, read-out: Activity
MOLT-4 [2] = test: Growth inhibition against human MOLT-4 cells assessed as total growth inhibitory concentration incubated for 48 hrs by sulforhodamine B assay; format: functional
HCT-116 = test: Antiproliferative activity against human HCT-116 cells assessed as cell growth at 0.0000001 M incubated for 48 hrs by SRB assay relative to control; format: functional; conditions: dose 100 nM, read-out: Activity
Outline: (§2)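 NCI-60 five-dose screen (10^-4 to 10^-8 M). Cells grown in RPMI 1640 with 5% FBS and 2 mM L-glutamine, plated at 5,000-40,000 cells/well and preincubated 24 h. Drug given from DMSO stock, then 48 h at 37 °C, 5% CO2. For adherent lines, cells fixed with cold TCA, SRB-stained and read at 515 nm. Percent growth taken against time-zero and untreated control.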

DU-145 [3] = test: Antiproliferative activity against human DU-145 cells assessed as cell growth inhibition by measuring lethal concentration incubated for 48 hrs by sulforhodamine B assay; format: functional; conditions: read-out: LC50 (the source's name)
SW-620 [4] = test: Antiproliferative activity against human SW620 cells assessed as cell growth at 0.0001 M incubated for 48 hrs by SRB assay relative to control; format: functional; conditions: read-out: Activity
Albumin = Albumin (Bos taurus, UniProt P02769); test: Binding affinity to bovine serum albumin assessed as binding constant by Benesi-Hildebrand equation based UV-vis spectrophotometric method; conditions: cattle
Chain of Albumin (P02769 whole entry): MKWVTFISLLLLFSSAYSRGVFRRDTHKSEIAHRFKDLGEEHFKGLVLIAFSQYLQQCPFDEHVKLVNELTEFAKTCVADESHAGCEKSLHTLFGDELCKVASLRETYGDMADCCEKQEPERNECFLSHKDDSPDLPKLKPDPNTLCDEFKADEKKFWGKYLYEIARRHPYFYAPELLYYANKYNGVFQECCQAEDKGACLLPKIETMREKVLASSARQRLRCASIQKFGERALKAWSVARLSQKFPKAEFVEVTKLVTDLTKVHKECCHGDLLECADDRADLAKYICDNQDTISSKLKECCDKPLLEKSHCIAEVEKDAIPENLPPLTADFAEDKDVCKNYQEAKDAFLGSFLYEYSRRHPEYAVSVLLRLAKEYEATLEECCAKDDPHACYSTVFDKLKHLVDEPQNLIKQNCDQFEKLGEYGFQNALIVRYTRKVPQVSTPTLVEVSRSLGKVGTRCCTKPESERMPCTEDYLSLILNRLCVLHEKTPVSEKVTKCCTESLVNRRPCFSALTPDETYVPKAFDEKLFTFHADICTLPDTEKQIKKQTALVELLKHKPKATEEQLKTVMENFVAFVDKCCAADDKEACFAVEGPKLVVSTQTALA

NCI-H522 [5] = test: Growth inhibition against human NCI-H522 cells incubated for 48 hrs by sulforhodamine B assay; format: functional
NCI-H460 = test: Antiproliferative activity against human NCI-H460 cells assessed as cell growth at 0.00001 M incubated for 48 hrs by SRB assay relative to control; format: functional; conditions: read-out: Activity
IGROV-1 [6] = test: Antiproliferative activity against human IGROV-1 cells assessed as cell growth at 0.0001 M incubated for 48 hrs by SRB assay relative to control; format: functional; conditions: read-out: Activity
UO-31 = test: Antiproliferative activity against human UO-31 cells assessed as cell growth at 0.00000001 M incubated for 48 hrs by SRB assay relative to control; format: functional; conditions: dose 10 nM, read-out: Activity
IGROV-1 [7] = test: Growth inhibition against human IGROV-1 cells assessed as total growth inhibitory concentration incubated for 48 hrs by sulforhodamine B assay; format: functional
UACC-62 = test: Growth inhibition against human UACC-62 cells incubated for 48 hrs by sulforhodamine B assay; format: functional
HOP-62 = test: Antiproliferative activity against human HOP-62 cells assessed as cell growth at 0.0001 M incubated for 48 hrs by SRB assay relative to control; format: functional; conditions: read-out: Activity; outline: as §2
NCI-H522 [8] = test: Antiproliferative activity against human NCI-H522 cells assessed as cell growth at 0.000001 M incubated for 48 hrs by SRB assay relative to control; format: functional; conditions: read-out: Activity
HT-29 [9] = test: Antiproliferative activity against human HT-29 cells assessed as cell growth at 0.000001 M incubated for 48 hrs by SRB assay relative to control; format: functional; conditions: read-out: Activity; outline: as §2
SNB-19 = test: Antiproliferative activity against human SNB-19 cells assessed as cell growth at 0.000001 M incubated for 48 hrs by SRB assay relative to control; format: functional; conditions: read-out: Activity
RPMI-8226 = test: Growth inhibition against human RPMI-8226 cells incubated for 48 hrs by sulforhodamine B assay; format: functional
BT-549 [10] = test: Antiproliferative activity against human BT-549 cells assessed as cell growth at 0.0000001 M incubated for 48 hrs by SRB assay relative to control; format: functional; conditions: dose 100 nM, read-out: Activity; outline: as §1
DU-145 [11] = test: Antiproliferative activity against human DU-145 cells assessed as cell growth at 0.00001 M incubated for 48 hrs by SRB assay relative to control; format: functional; conditions: read-out: Activity; outline: as §2
786-0 = test: Antiproliferative activity against human 786-0 cells assessed as cell growth inhibition by measuring lethal concentration incubated for 48 hrs by sulforhodamine B assay; format: functional; conditions: read-out: LC50 (the source's name)
A549 [12] = test: Antiproliferative activity against human A549 cells assessed as cell growth at 0.00000001 M incubated for 48 hrs by SRB assay relative to control; format: functional; conditions: dose 10 nM, read-out: Activity; outline: as §1
MOLT-4 [13] = test: Antiproliferative activity against human MOLT-4 cells assessed as cell growth at 0.00000001 M incubated for 48 hrs by SRB assay relative to control; format: functional; conditions: dose 10 nM, read-out: Activity
BT-549 [14] = test: Antiproliferative activity against human BT-549 cells assessed as cell growth at 0.00000001 M incubated for 48 hrs by SRB assay relative to control; format: functional; conditions: dose 10 nM, read-out: Activity; outline: as §1
MCF7 [15] = test: Antiproliferative activity against human MCF7 cells assessed as cell growth at 0.0000001 M incubated for 48 hrs by SRB assay relative to control; format: functional; conditions: dose 100 nM, read-out: Activity
HT-29 [16] = test: Antiproliferative activity against human HT-29 cells assessed as cell growth inhibition by measuring lethal concentration incubated for 48 hrs by sulforhodamine B assay; format: functional; conditions: read-out: LC50 (the source's name)
NCI-H322M = test: Growth inhibition against human NCI-H322M cells assessed as total growth inhibitory concentration incubated for 48 hrs by sulforhodamine B assay; format: functional
SW-620 [17] = test: Antiproliferative activity against human SW620 cells assessed as cell growth at 0.000001 M incubated for 48 hrs by SRB assay relative to control; format: functional; conditions: read-out: Activity
LOX IMVI = test: Antiproliferative activity against human LOX IMVI cells assessed as cell growth at 0.00001 M incubated for 48 hrs by SRB assay relative to control; format: functional; conditions: read-out: Activity
A549 [18] = test: Antiproliferative activity against human A549 cells assessed as cell growth inhibition by measuring lethal concentration incubated for 48 hrs by sulforhodamine B assay; format: functional; conditions: read-out: LC50 (the source's name)
Calf thymus DNA = test: Displacement of ethidium bromide from calf thymus DNA assessed as Stern-Volmer quenching constant upto 85 uM by fluorescence based spectroscopic analysis; format: nucleic-acid assay; conditions: Bos taurus
HOP-92 = test: Growth inhibition against human HOP-92 cells assessed as total growth inhibitory concentration incubated for 48 hrs by sulforhodamine B assay; format: functional
SK-OV-3 = test: Antiproliferative activity against human SK-OV-3 cells assessed as cell growth at 0.00000001 M incubated for 48 hrs by SRB assay relative to control; format: functional; conditions: dose 10 nM, read-out: Activity

Row | SMILES | GI50 (MCF7 [1]) | growth at 0.1 µM (Malme-3M) | growth at 10 µM (A498) | CC50 (MDA-MB-435) | growth at 0.1 µM (KM12) | TGI (MOLT-4 [2]) | growth at 0.1 µM (HCT-116) | CC50 (DU-145 [3]) | growth at 100 µM (SW-620 [4]) | Kb (Albumin) | GI50 (NCI-H522 [5]) | growth at 10 µM (NCI-H460) | growth at 100 µM (IGROV-1 [6]) | growth at 0.01 µM (UO-31) | TGI (IGROV-1 [7]) | GI50 (UACC-62) | growth at 100 µM (HOP-62) | growth at 1 µM (NCI-H522 [8]) | growth at 1 µM (HT-29 [9]) | growth at 1 µM (SNB-19) | also measured
1 | COc1ccc(-c2cn3ccnc3c(-c3ccc4ncn(C5CCCCC5)c4c3)n2)cc1 | 640 nM | 95% | 8% | > 100000 nM | 99% | > 100000 nM | 91% | > 100000 nM | 19% | 1.95 10^5/M | 424 nM | 4% | 24% | 91% | > 100000 nM | 434 nM | 8% | 28% | 20% | 45% | GI50 (RPMI-8226): 2960 nM; growth at 0.1 µM (BT-549 [10]): 88%; growth at 10 µM (DU-145 [11]): 14%; CC50 (786-0): > 100000 nM; growth at 0.01 µM (A549 [12]): 102%; growth at 0.01 µM (MOLT-4 [13]): 100%; growth at 0.01 µM (BT-549 [14]): 8%; growth at 0.1 µM (MCF7 [15]): 92%; CC50 (HT-29 [16]): > 100000 nM; TGI (NCI-H322M): > 100000 nM; growth at 1 µM (SW-620 [17]): 42%; growth at 10 µM (LOX IMVI): 17%; CC50 (A549 [18]): > 100000 nM; KSV (Calf thymus DNA): 0.82 10^4/M; TGI (HOP-92): > 100000 nM; growth at 0.01 µM (SK-OV-3): 87%
2 | c1ccc(Cn2cnc3ccc(-c4nc(-c5ccc6c(c5)ncn6C5CCCCC5)cn5ccnc45)cc32)cc1 | 2720 nM | 92% | -79% | > 100000 nM | 98% | > 100000 nM | 93% | > 100000 nM | 7% | 2.65 10^4/M | 2030 nM | -32% | 18% | 91% | > 100000 nM | 1980 nM | 5% | 88% | 88% | 93% | GI50 (RPMI-8226): 1150 nM; growth at 0.1 µM (BT-549 [10]): 92%; growth at 10 µM (DU-145 [11]): 4%; CC50 (786-0): > 100000 nM; growth at 0.01 µM (A549 [12]): 105%; growth at 0.01 µM (MOLT-4 [13]): 112%; growth at 0.01 µM (BT-549 [14]): 85%; growth at 0.1 µM (MCF7 [15]): 90%; CC50 (HT-29 [16]): > 100000 nM; TGI (NCI-H322M): > 100000 nM; growth at 1 µM (SW-620 [17]): 108%; growth at 10 µM (LOX IMVI): -90%; CC50 (A549 [18]): > 100000 nM; KSV (Calf thymus DNA): 0.74 10^4/M; TGI (HOP-92): 2620 nM; growth at 0.01 µM (SK-OV-3): 84%
